# Measured values published in ChEMBL document CHEMBL1153833, “Effect of dosing and dosing frequency on the efficacy of ceftizoxime and the emergence of ceftizoxime resistance during the early development of murine abscesses caused by Bacteroides fragilis and Enterobacter cloacae mixed infection” (Antimicrob Agents Chemother, 2007).
# Calls of active or inactive are those of the source.
# Tests used:
# Bacteroides fragilis [1] = test: Antimicrobial activity against Bacteroides fragilis ATCC 23745 infected BALB/c mouse mixed infection abscesses model co-infected with Enterobacter cloacae isolate 22491 assessed as reduction in bacterial load per abscess at 384 mg/kg/day administered every 8 hrs; format: functional
# Procedure, shortened: (§1)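 Female BALB/c mice (12-18 wk) injected s.c. on both flanks with 10^7 CFU each of B. fragilis and E. cloacae plus 4 mg autoclaved cecal contents. CZX was given s.c. from 30 min before inoculation for 24 h, two mice per group. Abscesses were homogenized in PBS and plated in duplicate: E. cloacae on EM agar (aerobic, 24 h), B. fragilis on WC agar with gentamicin (anaerobic, 48 h). Result is mean log10 CFU/abscess of four abscesses ± SEM versus untreated; threshold 1.7 log10.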
# Enterobacter cloacae [2] = test: Antimicrobial activity against Enterobacter cloacae isolate 22491 infected BALB/c mouse mixed infection abscesses model co-infected with Bacteroides fragilis ATCC 23745 assessed as increase in resistant bacterial count per abscess at 6 mg/kg/day administered every 4 hrs; format: functional
# Procedure, shortened: (§2)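 Mixed subcutaneous flank abscesses in female SPF BALB/c mice (10^7 CFU of each strain plus 4 mg autoclaved cecal contents). Drug given subcutaneously, starting 30 min before inoculation, for 24 h. Abscesses homogenized in PBS. Resistant E. cloacae counted on WC agar with 16x MIC (48 h aerobic, 37°C) and total counts on drug-free EM agar. Groups of two mice.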
# Enterobacter cloacae [3] = test: Antimicrobial activity against Enterobacter cloacae isolate 22491 infected BALB/c mouse mixed infection abscesses model co-infected with Bacteroides fragilis ATCC 23745 assessed as bacterial killing at 6 mg/kg/day administered every 2 hrs; format: functional, organism-based; procedure, shortened: as §1
# [4] = Ratio of fAUC to MIC in Enterobacter cloacae isolate 22491 infected BALB/c mouse mixed infection abscesses model co-infected with Bacteroides fragilis ATCC 23745; format: functional
# Enterobacter cloacae [5] = test: Antimicrobial activity against Enterobacter cloacae isolate 22491 infected BALB/c mouse mixed infection abscesses model co-infected with Bacteroides fragilis ATCC 23745 assessed as bacterial killing at 24 mg/kg/day administered every 4 hrs; format: functional, organism-based; procedure, shortened: as §1
# Bacteroides fragilis [6] = test: Antimicrobial activity against Bacteroides fragilis ATCC 23745 infected BALB/c mouse mixed infection abscesses model co-infected with Enterobacter cloacae isolate 22491 assessed as reduction in bacterial load per abscess at 1536 mg/kg/day administered every 8 hrs; format: functional; procedure, shortened: as §1
# Enterobacter cloacae [7] = test: Antimicrobial activity against Enterobacter cloacae isolate 22491 infected BALB/c mouse mixed infection abscesses model co-infected with Bacteroides fragilis ATCC 23745 assessed as bacterial killing at 96 mg/kg/day administered every 4 hrs; format: functional, organism-based; procedure, shortened: as §1
# Bacteroides fragilis [8] = test: Antimicrobial activity against Bacteroides fragilis ATCC 23745 infected BALB/c mouse mixed infection abscesses model co-infected with Enterobacter cloacae isolate 22491 assessed as bacterial killing at 96 mg/kg/day administered every 4 hrs; format: functional, organism-based; procedure, shortened: as §1
# [9] = Half life in Bacteroides fragilis ATCC 23745 and Enterobacter cloacae isolate 22491-infected BALB/c mouse mixed infection abscesses model at 100 mg/kg administered as 36 doses every 2 hrs; format: ADME, organism-based; set-up: dose 100 mg/kg; settings: in vivo
# Procedure, shortened: (§3)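 Infected mice received 36 doses of 100 mg/kg CZX q2h. Serum CZX measured in duplicate by agar diffusion bioassay against E. coli strain 62. One-compartment open model; unbound values assume 13% protein binding in mouse serum.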
# Enterobacter cloacae [10] = test: Antimicrobial activity against Enterobacter cloacae isolate 22491 infected BALB/c mouse mixed infection abscesses model co-infected with Bacteroides fragilis ATCC 23745 assessed as increase in resistant bacterial count per abscess at 96 mg/kg/day administered every 2 hrs; format: functional; procedure, shortened: as §2
# [11] = Half life in Bacteroides fragilis ATCC 23745 and Enterobacter cloacae isolate 22491-infected BALB/c mouse mixed infection abscesses model at 100 mg/kg administered as single dose; format: ADME, organism-based; set-up: dose 100 mg/kg; settings: in vivo
# Procedure, shortened: (§4)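 Single s.c. dose of 100 mg/kg CZX in groups of three infected mice, 4 days after inoculation. Orbital blood taken at 10-360 min. Serum CZX measured in duplicate by agar diffusion bioassay against E. coli strain 62. One-compartment open model; unbound values assume 13% serum protein binding.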
# Enterobacter cloacae [12] = test: Antimicrobial activity against Enterobacter cloacae isolate 22491 assessed as mutation prevention concentration; format: functional
# Procedure, shortened: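 Overnight culture concentrated to 10^10 CFU/ml by centrifugation. 1 ml spread over five agar plates containing drug, first at twofold dilutions, then at linear increments. Plates read after 18 h at 37°C. MPC taken as the lowest concentration giving no colonies from 10^10 bacteria. Colonies from the highest concentration were subcultured drug-free to check mutant stability.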
# Bacteroides fragilis [13] = test: Antimicrobial activity against Bacteroides fragilis ATCC 23745; format: functional
# Mus musculus [14] = test: Unbound Cmax (fCmax) in Bacteroides fragilis ATCC 23745 and Enterobacter cloacae isolate 22491-infected BALB/c mouse mixed infection abscesses model at 100 mg/kg administered as single dose; format: ADME, organism-based; set-up: dose 100 mg/kg; settings: in vivo; procedure, shortened: as §4
# Enterobacter cloacae [15] = test: Antimicrobial activity against Enterobacter cloacae isolate 22491; format: functional
# Enterobacter cloacae [16] = test: Antimicrobial activity against Enterobacter cloacae isolate 22491 infected BALB/c mouse mixed infection abscesses model co-infected with Bacteroides fragilis ATCC 23745 assessed as reduction in bacterial load per abscess at 1536 mg/kg/day administered every 8 hrs; format: functional; procedure, shortened: as §1
# Enterobacter cloacae [17] = test: Antimicrobial activity against Enterobacter cloacae isolate 22491 infected BALB/c mouse mixed infection abscesses model co-infected with Bacteroides fragilis ATCC 23745 assessed as increase in resistant bacterial count per abscess at 96 mg/kg/day administered every 4 hrs; format: functional; procedure, shortened: as §2
# Bacteroides fragilis [18] = test: Antimicrobial activity against Bacteroides fragilis ATCC 23745 infected BALB/c mouse mixed infection abscesses model co-infected with Enterobacter cloacae isolate 22491 assessed as bacterial killing at 6 mg/kg/day administered every 2 hrs; format: functional, organism-based; procedure, shortened: as §1
# [19] = fT>MIC in Enterobacter cloacae isolate 22491-infected BALB/c mouse at 100 mg/kg; format: functional
# Bacteroides fragilis [20] = test: Antimicrobial activity against Bacteroides fragilis ATCC 23745 infected BALB/c mouse mixed infection abscesses model co-infected with Enterobacter cloacae isolate 22491 assessed as bacterial killing at 24 mg/kg/day administered every 4 hrs; format: functional, organism-based; procedure, shortened: as §1
# Bacteroides fragilis [21] = test: Antimicrobial activity against Bacteroides fragilis ATCC 23745 infected BALB/c mouse mixed infection abscesses model co-infected with Enterobacter cloacae isolate 22491 assessed as inhibition of emergence of resistance mutation; format: functional, organism-based
# Procedure, shortened: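 Female SPF BALB/c mice (12–18 weeks, 20–25 g) injected subcutaneously on both flanks with 10^7 CFU B. fragilis, 10^7 CFU E. cloacae and 4 mg ACC. Drug given subcutaneously at 6–1,536 mg/kg/day, q2h–q8h, beginning 30 min before inoculation, for 24 h. B. fragilis mutants counted on WC agar with 16x MIC plus 100 mg/liter gentamicin, 72 h anaerobic, 37°C.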
# Enterobacter cloacae [22] = test: Antimicrobial activity against Enterobacter cloacae isolate 22491 infected BALB/c mouse mixed infection abscesses model co-infected with Bacteroides fragilis ATCC 23745 assessed as increase in resistant bacterial count per abscess at 24 mg/kg/day administered every 4 hrs; format: functional; procedure, shortened: as §2
# Enterobacter cloacae [23] = test: Antimicrobial activity against Enterobacter cloacae isolate 22491 infected BALB/c mouse mixed infection abscesses model co-infected with Bacteroides fragilis ATCC 23745 assessed as reduction in bacterial load per abscess at 384 mg/kg/day administered every 8 hrs; format: functional; procedure, shortened: as §1
# Enterobacter cloacae [24] = test: Antimicrobial activity against Enterobacter cloacae isolate 22491 infected BALB/c mouse mixed infection abscesses model co-infected with Bacteroides fragilis ATCC 23745 assessed as increase in resistant bacterial count per abscess at 6 mg/kg/day administered every 2 hrs; format: functional; procedure, shortened: as §2
# Mus musculus [25] = test: Unbound Cmax (fCmax) in Bacteroides fragilis ATCC 23745 and Enterobacter cloacae isolate 22491-infected BALB/c mouse mixed infection abscesses model at 100 mg/kg administered as 36 doses every 2 hrs; format: ADME, organism-based; set-up: dose 100 mg/kg; settings: in vivo; procedure, shortened: as §3
# Enterobacter cloacae [26] = test: Antimicrobial activity against Enterobacter cloacae isolate 22491 infected BALB/c mouse mixed infection abscesses model co-infected with Bacteroides fragilis ATCC 23745 assessed as increase in resistant bacterial count per abscess at 24 mg/kg/day administered every 2 hrs; format: functional; procedure, shortened: as §2
compound,measurement,setting,value
CO/N=C(\C(=O)N[C@@H]1C(=O)N2C(C(=O)O)=CCS[C@H]12)c1csc(N)n1 [CEFTIZOXIME],log10cfu,Bacteroides fragilis [1],>=5
same,log10cfu,Enterobacter cloacae [2],2
same,Activity,Enterobacter cloacae [3],inactive
same,Ratio,[4],1000
same,Activity,Enterobacter cloacae [5],inactive
same,log10cfu,Bacteroides fragilis [6],>=5
same,Activity,Enterobacter cloacae [7],inactive
same,Activity,Bacteroides fragilis [8],inactive
same,half-life,[9],13.2 min
same,log10cfu,Enterobacter cloacae [10],3.8
same,half-life,[11],13.8 min
same,MPC,Enterobacter cloacae [12],384 µg/mL
same,MIC,Bacteroides fragilis [13],1 µg/mL
same,Cmax_unbound,Mus musculus [14],600 ng/mL
same,MIC,Enterobacter cloacae [15],0.25 µg/mL
same,MIC99,Enterobacter cloacae [15],0.125 µg/mL
same,log10cfu,Enterobacter cloacae [16],>=5
same,log10cfu,Enterobacter cloacae [17],2
same,Activity,Bacteroides fragilis [18],inactive
same,T>MIC,[19],9%
same,Activity,Bacteroides fragilis [20],inactive
same,Activity,Bacteroides fragilis [21],Active
same,log10cfu,Enterobacter cloacae [22],2
same,log10cfu,Enterobacter cloacae [23],>=5
same,log10cfu,Enterobacter cloacae [24],3.8
same,Cmax_unbound,Mus musculus [25],600 ng/mL
same,log10cfu,Enterobacter cloacae [26],3.8
